Test [1] addresses T1, Calpain-1 catalytic subunit (Homo sapiens, UniProt P07384).
T1 sequence (P07384 whole entry): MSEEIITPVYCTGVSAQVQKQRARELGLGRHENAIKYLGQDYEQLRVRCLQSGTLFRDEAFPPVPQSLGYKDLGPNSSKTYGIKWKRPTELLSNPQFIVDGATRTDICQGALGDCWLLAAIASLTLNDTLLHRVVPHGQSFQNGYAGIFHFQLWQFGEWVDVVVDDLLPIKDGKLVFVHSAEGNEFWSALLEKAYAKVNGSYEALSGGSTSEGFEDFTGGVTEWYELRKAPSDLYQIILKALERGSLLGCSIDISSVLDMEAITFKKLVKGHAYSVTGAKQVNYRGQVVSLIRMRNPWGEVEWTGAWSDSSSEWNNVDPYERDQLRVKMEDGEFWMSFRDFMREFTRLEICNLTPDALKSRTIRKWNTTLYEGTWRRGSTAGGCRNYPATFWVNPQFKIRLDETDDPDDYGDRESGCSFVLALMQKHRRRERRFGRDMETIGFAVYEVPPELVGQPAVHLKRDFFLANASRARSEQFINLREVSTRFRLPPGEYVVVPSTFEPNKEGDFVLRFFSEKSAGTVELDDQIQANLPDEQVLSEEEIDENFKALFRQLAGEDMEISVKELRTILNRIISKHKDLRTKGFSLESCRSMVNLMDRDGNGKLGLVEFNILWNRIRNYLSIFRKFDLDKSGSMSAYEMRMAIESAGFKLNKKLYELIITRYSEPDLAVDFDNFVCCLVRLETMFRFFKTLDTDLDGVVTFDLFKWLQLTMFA
The test is described as follows: The calpain inhibitory activity(I 50) was measured as ability to enter the platelet to inhibit calpain after cell lysis(assay 2). To be noted: read-out: I50. In a few lines: (§1)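 Washed human platelets (7 × 10⁸/mL, Hank's) were exposed to inhibitor for 15 min at 30 °C. Cells were diluted in Tyrode-HEPES pH 7.4, pelleted twice to remove free drug, resuspended in Hank's and equilibrated 3 min. They were then lysed with Triton X-100 plus CaCl₂ and [³H]casein for 20 min at 30 °C. TCA-soluble counts were measured. I50 came from a five-concentration line.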

For test [2], the target named is T1, Calpain-1 catalytic subunit. The test is described as follows: The calpain inhibitory activity(I 50) was measured as ability to enter the platelet and inhibit calpain in the intact cells(assay 3); (+)indicates substantial inhibition by 5-44 uM. The class given is cell-based. The method in brief:
(§2)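 Washed human platelets (6 × 10⁸/mL, Hank's buffer) were preincubated with compound in DMSO at 30 °C for 15 min. Final concentrations were 0.8, 5.5, 44 or 440 μM. A23187 plus CaCl₂ was added for 10 min at room temperature. Samples were boiled in SDS sample buffer with leupeptin, run on 8% SDS-PAGE and stained with Coomassie. Loss of actin-binding protein and talin was scored.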

For test [3] the target is unchanged. The test is described as follows: The ability of compound to inhibit calpain in a preparation of lysed platelets was measured with a caseinolytic assay(assay 1). To be noted: read-out: I50. The method in brief:
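Washed human platelets (6 × 10⁸/mL) in Hank's solution were preincubated with inhibitor at 30 °C for 3 min. CaCl₂, Triton X-100 and [³H]casein were then added and incubated 20 min at 30 °C. The reaction was stopped with TCA, and TCA-soluble radioactivity was counted. I50 was estimated from fractional inhibition at five inhibitor concentrations.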

For test [4] the target is unchanged. The test is described as follows: The ability of compound to inhibit calpain in a preparation of lysed platelets was measured with a caseinolytic assay(assay 1); (+) indicates the compound was inhibitory, but I50 was not determined.
Test [5] shares this target. The test can be described thus: The calpain inhibitory activity(I 50) was measured as ability to enter the platelet and inhibit calpain in the intact cells(assay 3); (-)indicates little inhibition by 444 uM. The format is cell-based. In a few lines: as §2
For test [6] the target is unchanged. The test can be described thus: The calpain inhibitory activity(I 50) was measured as ability to enter the platelet to inhibit calpain after cell lysis(assay 2); (-)indicates little inhibition by 444 uM. The method in brief:
as §1

For the compound `CCOC(=O)[C@H]1O[C@@H]1C(=O)N[C@@H](CC(C)C)C(=O)NCCC(C)C` [ALOXISTATIN], the IC50 in test [1] and in test [3] was 4000 nM throughout. Moreover, in test [2], the I50 entry was “substantial inhibition by 5-44 uM”.

With `CC(C)CCNC(=O)[C@H](CC(C)C)NC(=O)[C@H]1O[C@@H]1C(=O)OCC(Br)(Br)Br`, in test [1], the IC50 was 5000 nM. In addition, the I50 entry in test [4] and in test [2] was “substantial inhibition by 5-44 uM” throughout.

As to `CC(C)CCNC(=O)[C@H](CC(C)C)NC(=O)[C@H]1O[C@@H]1C(=O)OCCI`, the IC50 in test [1] was 6000 nM. In addition, the I50 entry in test [4] and in test [2] was “substantial inhibition by 5-44 uM” each time.

Regarding `CC(C)CCNC(=O)[C@H](CC(C)C)NC(=O)[C@H]1O[C@@H]1C(=O)OCc1ccccc1Cl`, the IC50 in test [1] was found to be 2000 nM. Also, the I50 result in test [4] and in test [2] was “substantial inhibition by 5-44 uM” each time.

On to `CC(C)CCNC(=O)[C@H](CC(C)C)NC(=O)[C@H]1O[C@@H]1C(=O)OCCF`, for which the IC50 in test [1] was found to be 3000 nM; in test [3], 500 nM. Further, in test [2], the I50 result is “substantial inhibition by 5-44 uM”.

For `CC(C)CCNC(=O)[C@H](CC(C)C)NC(=O)[C@H]1O[C@@H]1C(=O)NCCc1c[nH]c2ccc(O)cc12`, the IC50 in test [1] came out at 4000 nM; in test [3], 6000 nM. The I50 entry in test [5] is “Little inhibition”.

Regarding `CC(C)CCNC(=O)[C@H](CC(C)C)NC(=O)[C@H]1O[C@@H]1C(=O)OCCCl`, the IC50 in test [1] was 300 nM; in test [3], 2000 nM. Moreover, in test [2], the I50 entry is reported as “substantial inhibition by 5-44 uM”.

With `CC(C)CCNC(=O)[C@H](CC(C)C)NC(=O)[C@H]1O[C@@H]1C(=O)OCC(Cl)(Cl)Cl`, the IC50 in test [1] is 1000 nM; in test [3], 700 nM. Besides, the I50 entry in test [2] was “substantial inhibition by 5-44 uM”.

Turning to `CC(C)CCNC(=O)[C@H](CC(C)C)NC(=O)[C@H]1O[C@@H]1C(=O)O` [E-64C], the I50 entry in test [6] and in test [5] was “Little inhibition” throughout. Besides, the IC50 in test [3] worked out at 40 nM.

Take `CC(C)CCNC(=O)[C@H](CC(C)C)NC(=O)[C@H]1O[C@@H]1C(=O)OCCBr`: the IC50 in test [1] amounted to 2000 nM; in test [3] it was 1000 nM. Also, the I50 entry in test [2] was “substantial inhibition by 5-44 uM”.

Regarding `CCCCC(COC(=O)[C@H]1O[C@@H]1C(=O)N[C@@H](CC(C)C)C(=O)NCCC(C)C)NC(=O)[C@H](CC(C)C)NC(=O)OCc1ccccc1` (stereo partly drawn), the I50 entry in test [5] is recorded as “Little inhibition”. Further, the IC50 in test [3] was found to be 100000 nM.

Take `CC(C)CCNC(=O)[C@H](CC(C)C)NC(=O)[C@H]1O[C@@H]1C(=O)OCC(F)(F)F`: in test [1], the IC50 worked out at 2000 nM. In addition, the I50 entry in test [4] and in test [2] was “substantial inhibition by 5-44 uM” throughout.

Regarding `CC(C)CCNC(=O)[C@H](CC(C)C)NC(=O)[C@H]1O[C@@H]1C(=O)Oc1ccc2[nH]cc(CCNC(=O)OC(C)(C)C)c2c1`, the IC50 in test [1] and in test [3] was 2000 nM in each case. Besides, in test [2], the I50 result was “substantial inhibition by 5-44 uM”.

Values taken from ChEMBL document CHEMBL1126246, “Ester and amide derivatives of E64c as inhibitors of platelet calpains” (J Med Chem, 1992).
